Source: ChEMBL document CHEMBL2321865 (J Med Chem, 2013)
pIC50, pKi: −log10 of the molar value. Activity calls are given as the source filed them.

How the values were obtained:
Mus musculus [1] = assay: Antinociceptive activity in CD1 mouse assessed as tail withdrawal latency at 0.6 nmol, icv measured after 15 to 30 mins by tail flick test; assay type: functional, organism-based
In short: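 Male CD-1 mice given i.c.v. injection (5 µL; 2 mm caudal, 2 mm lateral to bregma, 3 mm deep) under light isoflurane. Radiant heat focused 3-4 cm from the tail tip; withdrawal latency recorded, cut-off 15 s. Baseline is the mean of three readings 15 min apart; readings at 15-120 min; %MPE.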

Mus musculus [2] = assay: Antinociceptive activity in CD1 mouse assessed as paw licking and jumping latency at 0.6 nmol, icv measured after 15 to 30 mins by hot plate test; assay type: functional, organism-based
In short: (§1)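 Male CD-1 mice, 25-30 g, lightly isoflurane-anaesthetised; i.c.v. injection 2 mm caudal, 2 mm lateral to bregma, 3 mm deep, 5 µL. Hot plate held at 55.0 °C; latency to paw lick or jump, cut-off 60 s. Baseline is the mean of three readings 15 min apart. Latencies taken at 15-120 min after dosing and expressed as %MPE.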

Mus musculus [3] = assay: Antinociceptive activity in CD1 mouse assessed as tail withdrawal latency at 3000 nmol, iv measured after 15 to 60 mins by tail flick test relative to vehicle-treated control; assay type: functional
In short: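 Male CD-1 mice, lightly isoflurane-anaesthetised, given tail-vein injection at 5 mL/kg. Tail-flick latency to radiant heat focused 3-4 cm from the tail tip, cut-off 15 s. Baseline is the mean of three readings; readings at 15-180 min; expressed as %MPE. Mean ± S.E.M.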

Mus musculus [4] = assay: Antinociceptive activity in CD1 mouse assessed as paw licking and jumping latency at 3000 nmol, iv measured after 15 to 60 mins by hot plate test relative to vehicle-treated control; assay type: functional
In short: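 Male CD-1 mice, 25-30 g, lightly isoflurane-anaesthetised, dosed into the tail vein at 5 mL/kg. Hot plate at 55.0 °C; latency to paw lick or jump, cut-off 60 s. Baseline is the mean of three readings 15 min apart; readings to 180 min. %MPE = (post-drug − baseline)/(cut-off − baseline)×100. Mean ± S.E.M.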

Mus musculus [5] = assay: Antinociceptive activity in CD1 mouse assessed as paw licking and jumping latency at 0.6 nmol, icv measured after 30 to 45 mins by hot plate test relative to vehicle-treated control; assay type: functional; in short: as §1
Mu-type opioid receptor = Mu-type opioid receptor (Cavia porcellus, UniProt P97266); assay: Inhibition of MOR in Hartley guinea pig ileum longitudinal muscle myenteric plexus assessed as inhibition of electrically-stimulated muscle contraction after 3 mins; assay type: tissue-based
Mu-type opioid receptor, sequence (P97266 whole entry): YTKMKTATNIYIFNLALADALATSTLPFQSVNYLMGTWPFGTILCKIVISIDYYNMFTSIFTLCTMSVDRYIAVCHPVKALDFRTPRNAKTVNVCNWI
In short: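 Longitudinal muscle-myenteric plexus strips from male Hartley guinea pigs (150-400 g) in oxygenated Krebs at 37 °C. Stimulated at 0.1 Hz, 0.4 ms pulses, supramaximal voltage. […] IC₅₀ by Hill fit, at least four assays.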

[6] = target: Delta-type opioid receptor (Mus musculus, UniProt P32300); assay: Inhibition of DOR in ICR mouse vas deferens assessed as inhibition of electrically-stimulated muscle contraction after 3 mins; parameters: species or system Muscle tissue
Delta-type opioid receptor (Mus musculus, UniProt P32300), sequence (P32300 whole entry): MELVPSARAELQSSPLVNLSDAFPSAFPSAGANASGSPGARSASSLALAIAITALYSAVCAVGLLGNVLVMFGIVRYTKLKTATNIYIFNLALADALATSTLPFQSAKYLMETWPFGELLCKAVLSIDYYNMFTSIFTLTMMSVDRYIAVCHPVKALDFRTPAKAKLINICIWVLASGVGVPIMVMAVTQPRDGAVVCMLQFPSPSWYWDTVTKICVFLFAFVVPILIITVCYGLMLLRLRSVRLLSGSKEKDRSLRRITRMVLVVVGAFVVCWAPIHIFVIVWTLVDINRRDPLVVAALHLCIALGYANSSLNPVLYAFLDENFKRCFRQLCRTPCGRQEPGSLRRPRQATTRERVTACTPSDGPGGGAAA
In short: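 Vas deferens from male ICR mice, 25-30 g, in Mg-free Krebs at 37 °C under 95% O₂/5% CO₂. Transmural stimulation at 0.1 Hz, 2.0 ms pulses, supramaximal voltage. Cumulative curves over five to seven concentrations; inhibition read 3 min after each addition. IC₅₀ from a Hill fit, at least four assays.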

[7] = target: Delta-type opioid receptor (Rattus norvegicus, UniProt P33533); assay: Displacement of [3H]Deltorphin from DOR in Sprague-Dawley rat brain membrane after 180 mins by scintillation counting analysis; assay type: cell membranes
Delta-type opioid receptor (Rattus norvegicus, UniProt P33533), sequence (P33533 whole entry): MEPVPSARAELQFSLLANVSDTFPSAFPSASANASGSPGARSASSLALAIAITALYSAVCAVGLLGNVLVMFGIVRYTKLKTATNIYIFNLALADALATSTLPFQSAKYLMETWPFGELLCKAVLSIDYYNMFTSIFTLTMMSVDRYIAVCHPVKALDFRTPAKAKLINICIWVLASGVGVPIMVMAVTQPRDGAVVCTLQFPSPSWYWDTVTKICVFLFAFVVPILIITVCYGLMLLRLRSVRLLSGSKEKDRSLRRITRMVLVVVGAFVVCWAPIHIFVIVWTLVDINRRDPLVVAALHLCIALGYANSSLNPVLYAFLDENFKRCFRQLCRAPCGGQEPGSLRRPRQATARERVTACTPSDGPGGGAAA
In short: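 Whole brain homogenate from male Sprague-Dawley rats, pre-incubated 30 min at 25 °C to remove endogenous opioids. Six to seven test concentrations; rapid filtration; nonlinear least-squares fit; at least two assays, each in duplicate.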

SMILES	Activity (Mus musculus [1])	Activity (Mus musculus [2])	Activity (Mus musculus [3])	Activity (Mus musculus [4])	MPE (Mus musculus [5])	pIC50 (Mu-type opioid receptor)	pIC50 [6]	pKi [7]
C[C@@H](NC(=O)[C@@H](N)Cc1ccc(O)cc1)C(=O)NCC(=O)N[C@@H](Cc1ccccc1)C(=O)NNC(=O)[C@H](Cc1ccccc1)NC(=O)CNC(=O)[C@@H](C)NC(=O)[C@@H](N)Cc1ccc(O)cc1 [BIPHALIN]	Active	Active	Active	Active	100%	–	–	–
C[C@@H](NC(=O)C[C@@H](N)Cc1ccc(O)cc1)C(=O)NCC(=O)N[C@@H](Cc1ccccc1)C(=O)N[C@H](CC(=O)N[C@H](C)C(=O)NCC(=O)N[C@@H](Cc1ccccc1)C(N)=O)Cc1ccc(O)cc1	–	–	–	–	–	6.17	6.15	6.32
